Compound activity as filed in PubChem.
The list is not random: actives were taken first. Their share in the collection is about 3.6%.
ATG4B inh – ATG4B (human) cysteine protease inhibition. Q9Y4P1. ATG4B cleavage of LC3-PLA2, NBD-HPC fluorescence, 1 h. inhibition, % at 8.33 µM. actives 0.51% (n = 340,000); in the data active means inhibition above about 40%
SENP1 FRET inh – SENP1 (human) catalytic domain inhibition; Q9P0U3; recombinant SENP1 catalytic domain, CyPet-SUMO1-YPet FRET cleavage; inhibition, % at 10 µM; actives 0.21% (n = 360,000);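 active means inhibition at least 30% at 10 µM, raw YFP signal under a set limit, fluorescence ratio 0.5 to 1.5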;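 further: 0% = enzyme with DMSO and 100% = no enzyme wells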
Target sequence (Q9P0U3 419-644 limits assumed): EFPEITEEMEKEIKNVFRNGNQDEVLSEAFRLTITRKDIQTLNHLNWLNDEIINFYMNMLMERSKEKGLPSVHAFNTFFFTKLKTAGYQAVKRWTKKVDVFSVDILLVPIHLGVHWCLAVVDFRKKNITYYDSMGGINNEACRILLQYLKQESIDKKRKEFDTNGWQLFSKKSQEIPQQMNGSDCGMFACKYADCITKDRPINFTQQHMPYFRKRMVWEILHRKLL
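system = hSENP1 catalytic domain, recombinant | reagent = SFCypet-SUMO1-SFYpet substrate at 25 nM | doses = one dose per compound, 10 µM, 0.5% DMSO | incubation = enzyme reaction for 50 min at room temperature, dark | measured by = FRET, CFP and YFP emission | controls = no-enzyme low, enzyme-DMSO high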
UCH37 inh – inhibitors of human deubiquitinating enzyme UCH37; AID 588478; actives 0.33% (n = 330,000); Q9Y5K5; inhibition, % (test concentration not listed); purified proteasome/UCH37, Ub-AMC cleavage fluorescence;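 active means mean inhibition over replicate wells above about 20%, limit read from the data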;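 further: 0% = compound-free wells with enzyme and 100% = wells lacking proteasome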
Target sequence (Q9Y5K5 whole entry, looked up): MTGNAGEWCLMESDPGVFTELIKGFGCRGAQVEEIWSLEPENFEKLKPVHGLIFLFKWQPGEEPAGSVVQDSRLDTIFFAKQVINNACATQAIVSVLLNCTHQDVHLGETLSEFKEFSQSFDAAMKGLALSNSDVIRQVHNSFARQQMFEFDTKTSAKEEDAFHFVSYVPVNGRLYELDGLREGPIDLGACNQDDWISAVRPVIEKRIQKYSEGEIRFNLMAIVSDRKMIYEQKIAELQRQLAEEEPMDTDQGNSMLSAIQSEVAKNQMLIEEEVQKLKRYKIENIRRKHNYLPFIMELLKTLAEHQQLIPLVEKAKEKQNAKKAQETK
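Schedule: 30 min plus 25 min, room temperature / Material: human UCH37 within purified proteasomes / Technique: AMC fluorescence intensity at 355/460 nm / Buffer or medium: pH 7.4 Tris-HCl (50 mM) with ovalbumin, ATP-MgCl2, DTT / Controls: wells without proteasome as full block, compound-free enzyme plus substrate as uninhibited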
NadD block – NadD (S. aureus) enzyme inhibition; purified NadD enzyme, colorimetric absorbance read-out; inhibition, % at 20 µM; actives 0.78% (n = 360,000); in the data active means inhibition above about 26%
NR3A LBD binder – NR3A (human) ligand-binding domain modulation; actives 2.5% (n = 340,000); NR3A LBD differential scanning fluorimetry, Tm shift; 0% = protein alone, 100% = glycine-bound protein; Tm shift relative to glycine control, % at 25 µM; AID 1259313;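 active means melting temperature shift of at least 10% of the positive control shift, at one fixed dose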
* marks the source's active call; other numbers are inactive results.

`COc1ccc(C(=O)NCC(=O)OCC(=O)N2N=C(c3ccc(Cl)cc3)CC2c2ccco2)cc1OC` (stereo not given) gave ATG4B inh -14, SENP1 FRET inh -1, UCH37 inh 5, NadD block -11 and NR3A LBD binder 11*.
`CCOC(=O)c1ccccc1OCc1cc(C=Nn2cnnc2)ccc1OC` gave UCH37 inh 0.
CC(=NNC(=O)c1ccncc1)c1cc2ccccc2oc1=O was read as UCH37 inh 4.
For Cc1ccc2nc(-c3ccc(NC(=O)Cc4cccs4)cc3)[nH]c2c1 the results were ATG4B inh 1, SENP1 FRET inh 1, UCH37 inh -270, NadD block -1 and NR3A LBD binder 34*.
`C[C@@H]1CN([C@H](C)CO)C(=O)c2cc(NC(=O)Nc3ccc(C(F)(F)F)cc3)ccc2O[C@H]1CN(C)S(=O)(=O)c1cccs1` gave ATG4B inh -19, SENP1 FRET inh 0, UCH37 inh 0, NadD block 24 and NR3A LBD binder 17*.
COc1ccccc1N1CCN(N=Cc2cc(OC)c(O)c(OC)c2)CC1 was read as UCH37 inh 1.
O=C(c1ccc2oc(Cc3ccc(Cl)cc3)nc2c1)N1CCCCC1CCO (stereo not given) was read as ATG4B inh -10, SENP1 FRET inh 2, UCH37 inh 4, NadD block -4 and NR3A LBD binder 10*.
Screening O=C(O)c1ccc(NN=Cc2ccc(-c3cccc(Cl)c3)o2)cc1 returned UCH37 inh -56.
`C=CC[C@@H](CC(=O)NCCO)C(=O)N[C@@H](COC(=O)[C@@H](CC=C)CC(=O)OC(C)(C)C)Cc1c[nH]c2ccccc12` gave ATG4B inh -13, SENP1 FRET inh 0, UCH37 inh 23*, NadD block -4 and NR3A LBD binder -1.
`COc1ccc(C(=O)Nc2nc3ccc(S(C)(=O)=O)cc3s2)cc1` gave ATG4B inh -18, SENP1 FRET inh -24, UCH37 inh 1, NadD block -1 and NR3A LBD binder 10*.
`Cc1ccc(NS(=O)(=O)c2ccc(C(=O)NNC(=O)c3ccccc3O)cc2)cc1` gave ATG4B inh 0, SENP1 FRET inh 2, UCH37 inh 4, NadD block -1 and NR3A LBD binder 10*.
`CCOc1ccc(CC(=O)NNC(=S)Nc2ccccc2)cc1Br` gave ATG4B inh -9, SENP1 FRET inh 0, UCH37 inh 0, NadD block 0 and NR3A LBD binder 13*.
`Cc1onc(-c2ccccc2)c1C(=O)NN=Cc1cccs1` gave UCH37 inh 5.
For O=C(Nc1ccc(NC(=O)c2cccs2)c(Cl)c1)c1cccs1 the results were ATG4B inh -13, SENP1 FRET inh 1, UCH37 inh 6, NadD block -9 and NR3A LBD binder 13*.
`CNC(=S)NN=Cc1ccc(-c2cc([N+](=O)[O-])ccc2Cl)o1` gave UCH37 inh 6.
`COCCN1Cc2cccc(C(=O)Nc3ccc(C)c(C)c3)c2C1=O` gave ATG4B inh 5, SENP1 FRET inh 2, UCH37 inh 0, NadD block -7 and NR3A LBD binder 7.
`COc1ccc([N+](=O)[O-])cc1NC1C2CC3CC(C2)CC1C3` (stereo not given) gave ATG4B inh 1, SENP1 FRET inh 3, UCH37 inh 5, NadD block 6 and NR3A LBD binder 0.
O=C(Cn1c2ccccc2c(=O)c2ccccc21)NN=Cc1cc([N+](=O)[O-])ccc1N1CCCCCC1 was read as UCH37 inh 8.
For Cc1ccc(F)cc1CNC(=O)C1CCC(=O)N(CCCN2CCCC2=O)C1 (stereo not given) the results were ATG4B inh 0, SENP1 FRET inh 0, UCH37 inh 2, NadD block 0 and NR3A LBD binder 13*.
`Cc1cc(C)n(-c2nnc(C)n2N=Cc2cc(Br)ccc2OCc2ccccc2)n1` gave UCH37 inh 0.
For COc1ccc(C(=O)Nc2nc3ccc(OC)cc3s2)cc1 the results were ATG4B inh -12, SENP1 FRET inh 0, UCH37 inh -86, NadD block -4 and NR3A LBD binder 32*.
Screening C=CCN1C(=O)c2ccc(C(=O)OCC(=O)Nc3ccc(S(N)(=O)=O)cc3)cc2C1=O returned ATG4B inh -12, SENP1 FRET inh -1, UCH37 inh 0, NadD block 2 and NR3A LBD binder 17*.
`CC(C)c1c(C(=O)NN=Cc2cccc(OCc3ccc(F)cc3)c2)nnn1-c1nonc1N` gave UCH37 inh 2.
COc1cc(C=NNc2nc(C)cc(=O)[nH]2)ccc1O was read as UCH37 inh 10.
Screening Cc1ccc(CNC(=O)/C=C/c2ccc(S(=O)(=O)NCc3ccco3)cc2)cc1 returned ATG4B inh -12, SENP1 FRET inh -1, UCH37 inh -3, NadD block -3 and NR3A LBD binder -5.
Screening Cc1sc2nc(SCC(=O)c3cccs3)n(Cc3ccco3)c(=O)c2c1C returned ATG4B inh 15, SENP1 FRET inh 1, UCH37 inh 6, NadD block -6 and NR3A LBD binder 11*.
`COc1cccc(C=NNc2nnc3c(n2)[nH]c2ccccc23)c1OC` gave UCH37 inh 3.
`CNC(=S)Nc1cc2oc3ccccc3c2cc1OC` gave ATG4B inh -12, SENP1 FRET inh 3, UCH37 inh 4, NadD block -6 and NR3A LBD binder 18*.
Screening CCOc1ccc(NC(=O)c2ccc(NS(=O)(=O)c3cccc4cccnc34)cc2)cc1 returned ATG4B inh -4, SENP1 FRET inh 0, NadD block 2 and NR3A LBD binder 17*.
Cc1[nH]c2ccc(-c3nnc(SCC(=O)c4ccc(F)cc4)o3)cc2c1C was read as ATG4B inh 10, SENP1 FRET inh 0, UCH37 inh -2, NadD block -5 and NR3A LBD binder 29*.
`O=S(Cc1ccc(Cl)cc1)CC(O)(c1ccccc1)c1ccccc1` (stereo not given) gave ATG4B inh 6, SENP1 FRET inh 1, UCH37 inh 1, NadD block 3 and NR3A LBD binder 2.
For CC(Cc1ccc(O)c(O)c1)C(C)Cc1ccc(O)c(O)c1 (stereo not given) the results were ATG4B inh 4, UCH37 inh 5 and NR3A LBD binder 24*.
Screening c1ccc(C[n+]2ccc3ccccc3c2)cc1 returned ATG4B inh -1, SENP1 FRET inh 6, UCH37 inh 3, NadD block -3 and NR3A LBD binder 1.
